Assay results taken from ChEMBL document CHEMBL4411287, “Discovery and optimization of a series of 3-substituted indazole derivatives as multi-target kinase inhibitors for the treatment of lung squamous cell carcinoma” (Eur J Med Chem, 2019).
pIC50: −log10 of the molar value.

Columns and labels:
[1] = molecular target: Fibroblast growth factor receptor 1 (Homo sapiens, UniProt P11362); assay: Inhibition of FGFR1 (unknown origin) after 60 mins by ELISA
[2] = Half life in ICR(CD-1) mouse at 10 mg/kg, po administered via gavage by triple quadrupole mass spectrometric analysis; assay type: ADME, organism-based; details: in vivo
Summary of the method: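 Oral gavage at 1 mg/mL in 1% Tween80/water to male ICR mice (18-22 g, n=3). Plasma sampled at 0.25, 0.5, 1, 2, 4, 8 and 24 h, protein precipitated with methanol:acetonitrile (1:1) containing internal standard, and quantified by UPLC-triple quadrupole MS. AUC and MRT were taken from per-animal time-concentration curves. Cmax is the maximum plasma level and Tmax the time to reach it.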

[3] = molecular target: Cyclin-dependent kinase 1 (Homo sapiens) (UniProt P06493); assay: Inhibition of CDK1 (unknown origin) at 1000 nM relative to control
[4] = molecular target: Cyclin-dependent kinase 4 (Homo sapiens) (UniProt P11802); assay: Inhibition of CDK4 (unknown origin) at 1000 nM relative to control
[5] = molecular target: Receptor tyrosine-protein kinase erbB-4 (Homo sapiens) (UniProt Q15303); assay: Inhibition of ErbB4 (unknown origin) at 1000 nM relative to control
Summary of the method: (§1)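 Purified recombinant kinase domains run in ELISA on precoated poly(Glu,Tyr) 4:1 (20 µg/mL) with 10 µM ATP in 50 mM HEPES pH 7.4, 50 mM MgCl2, 0.5 mM MnCl2, 0.2 mM Na3VO4, 1 mM DTT; 1% DMSO control; 60 min at 37 °C. Phosphotyrosine read by PY99 antibody, HRP anti-mouse IgG, OPD/H2O2 at 490 nm; inhibition = [1−A490/A490control]×100%; two separate experiments.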

[6] = molecular target: Tyrosine-protein kinase JAK1 (Homo sapiens) (UniProt P23458); assay: Inhibition of JAK1 (unknown origin) at 1000 nM relative to control; summary of the method: as §1
Tyrosine-protein kinase JAK1 (Homo sapiens), sequence (P23458 whole entry): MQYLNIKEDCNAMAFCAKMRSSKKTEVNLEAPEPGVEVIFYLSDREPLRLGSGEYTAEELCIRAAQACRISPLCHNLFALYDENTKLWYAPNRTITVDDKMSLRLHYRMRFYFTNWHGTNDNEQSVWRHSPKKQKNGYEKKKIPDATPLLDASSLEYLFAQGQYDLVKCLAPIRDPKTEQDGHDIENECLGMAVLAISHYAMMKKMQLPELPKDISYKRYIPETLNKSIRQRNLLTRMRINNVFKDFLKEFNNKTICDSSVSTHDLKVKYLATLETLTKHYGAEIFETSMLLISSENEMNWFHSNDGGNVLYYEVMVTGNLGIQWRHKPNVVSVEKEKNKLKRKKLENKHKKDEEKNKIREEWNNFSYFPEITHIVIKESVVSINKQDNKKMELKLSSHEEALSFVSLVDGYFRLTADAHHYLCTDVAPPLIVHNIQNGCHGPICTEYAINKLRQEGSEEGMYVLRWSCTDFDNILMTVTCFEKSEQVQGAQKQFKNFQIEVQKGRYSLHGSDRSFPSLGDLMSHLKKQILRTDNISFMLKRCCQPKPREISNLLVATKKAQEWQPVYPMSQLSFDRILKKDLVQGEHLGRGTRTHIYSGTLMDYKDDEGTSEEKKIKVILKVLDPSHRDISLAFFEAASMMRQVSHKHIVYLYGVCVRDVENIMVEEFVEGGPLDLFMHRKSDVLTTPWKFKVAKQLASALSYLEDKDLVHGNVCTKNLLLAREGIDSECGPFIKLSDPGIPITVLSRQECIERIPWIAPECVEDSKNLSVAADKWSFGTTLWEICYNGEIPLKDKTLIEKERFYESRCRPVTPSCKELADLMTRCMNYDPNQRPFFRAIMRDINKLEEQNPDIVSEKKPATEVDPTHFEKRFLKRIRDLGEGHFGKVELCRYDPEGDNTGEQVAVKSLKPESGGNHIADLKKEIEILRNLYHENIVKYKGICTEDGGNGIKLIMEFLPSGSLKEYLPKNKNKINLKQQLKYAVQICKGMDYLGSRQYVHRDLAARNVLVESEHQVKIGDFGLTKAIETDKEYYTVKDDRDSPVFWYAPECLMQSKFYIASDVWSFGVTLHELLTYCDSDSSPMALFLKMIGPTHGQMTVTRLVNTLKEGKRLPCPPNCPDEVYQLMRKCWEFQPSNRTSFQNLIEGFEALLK

[7] = molecular target: Tyrosine-protein kinase BTK (Homo sapiens) (UniProt Q06187); assay: Inhibition of BTK (unknown origin) at 100 nM relative to control
Tyrosine-protein kinase BTK (Homo sapiens), sequence (Q06187 whole entry): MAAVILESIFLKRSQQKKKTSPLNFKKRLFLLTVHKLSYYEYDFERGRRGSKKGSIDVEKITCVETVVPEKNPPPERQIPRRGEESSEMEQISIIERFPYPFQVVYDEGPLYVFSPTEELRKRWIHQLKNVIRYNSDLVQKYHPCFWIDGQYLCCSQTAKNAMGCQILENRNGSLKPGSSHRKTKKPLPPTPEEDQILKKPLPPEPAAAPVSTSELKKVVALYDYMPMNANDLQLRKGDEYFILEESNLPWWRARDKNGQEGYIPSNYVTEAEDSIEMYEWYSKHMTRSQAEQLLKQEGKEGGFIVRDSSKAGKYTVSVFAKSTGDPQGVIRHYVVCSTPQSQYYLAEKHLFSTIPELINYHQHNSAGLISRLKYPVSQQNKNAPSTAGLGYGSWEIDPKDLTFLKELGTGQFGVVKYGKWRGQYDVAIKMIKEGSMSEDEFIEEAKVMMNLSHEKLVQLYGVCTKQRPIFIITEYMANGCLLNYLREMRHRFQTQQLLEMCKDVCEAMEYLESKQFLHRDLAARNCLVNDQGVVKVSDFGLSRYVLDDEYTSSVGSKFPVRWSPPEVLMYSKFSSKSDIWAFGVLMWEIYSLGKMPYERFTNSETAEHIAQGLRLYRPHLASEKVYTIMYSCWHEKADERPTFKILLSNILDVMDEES

[8] = molecular target: Receptor tyrosine-protein kinase erbB-2 (Homo sapiens) (UniProt P04626); assay: Inhibition of ErbB2 (unknown origin) at 100 nM relative to control; summary of the method: as §1
Receptor tyrosine-protein kinase erbB-2 (Homo sapiens), sequence (P04626 whole entry): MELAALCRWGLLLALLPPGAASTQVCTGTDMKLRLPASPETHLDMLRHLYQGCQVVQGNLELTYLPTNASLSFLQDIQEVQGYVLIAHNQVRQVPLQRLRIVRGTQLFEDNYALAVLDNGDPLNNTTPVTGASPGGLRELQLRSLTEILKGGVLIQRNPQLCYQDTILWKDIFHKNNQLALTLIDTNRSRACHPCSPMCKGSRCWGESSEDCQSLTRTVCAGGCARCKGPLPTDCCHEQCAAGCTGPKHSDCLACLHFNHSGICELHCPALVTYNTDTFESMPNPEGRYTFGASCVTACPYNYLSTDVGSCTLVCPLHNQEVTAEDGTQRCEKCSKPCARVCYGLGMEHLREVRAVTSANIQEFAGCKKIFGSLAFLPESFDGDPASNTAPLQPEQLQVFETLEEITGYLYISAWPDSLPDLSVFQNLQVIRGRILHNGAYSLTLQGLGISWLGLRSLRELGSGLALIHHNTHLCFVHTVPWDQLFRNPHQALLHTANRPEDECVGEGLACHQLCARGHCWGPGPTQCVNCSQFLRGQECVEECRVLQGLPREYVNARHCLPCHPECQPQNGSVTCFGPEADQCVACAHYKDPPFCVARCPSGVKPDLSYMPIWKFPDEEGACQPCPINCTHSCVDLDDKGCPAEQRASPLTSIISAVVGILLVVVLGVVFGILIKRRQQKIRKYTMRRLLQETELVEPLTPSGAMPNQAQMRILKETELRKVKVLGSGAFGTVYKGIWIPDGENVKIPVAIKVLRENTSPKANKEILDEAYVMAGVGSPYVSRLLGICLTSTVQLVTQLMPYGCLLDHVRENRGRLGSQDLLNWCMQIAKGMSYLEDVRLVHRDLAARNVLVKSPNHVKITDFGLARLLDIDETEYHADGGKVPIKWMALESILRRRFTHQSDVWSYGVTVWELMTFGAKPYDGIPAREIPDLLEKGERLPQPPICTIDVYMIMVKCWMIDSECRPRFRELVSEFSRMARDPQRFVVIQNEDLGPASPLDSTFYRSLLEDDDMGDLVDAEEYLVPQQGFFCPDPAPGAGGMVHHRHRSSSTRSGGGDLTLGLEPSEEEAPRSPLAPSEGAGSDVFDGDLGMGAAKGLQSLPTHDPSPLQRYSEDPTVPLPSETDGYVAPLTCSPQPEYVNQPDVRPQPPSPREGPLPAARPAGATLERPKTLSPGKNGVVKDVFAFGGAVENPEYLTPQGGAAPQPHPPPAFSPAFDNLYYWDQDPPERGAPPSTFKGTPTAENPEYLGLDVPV

[9] = molecular target: Insulin-like growth factor 1 receptor (Homo sapiens) (UniProt P08069); assay: Inhibition of IGF1R (unknown origin) at 100 nM relative to control; summary of the method: as §1
[10] = molecular target: Tyrosine-protein kinase JAK2 (Homo sapiens) (UniProt O60674); assay: Inhibition of JAK2 (unknown origin) at 100 nM relative to control; summary of the method: as §1
Tyrosine-protein kinase JAK2 (Homo sapiens), sequence (O60674 whole entry): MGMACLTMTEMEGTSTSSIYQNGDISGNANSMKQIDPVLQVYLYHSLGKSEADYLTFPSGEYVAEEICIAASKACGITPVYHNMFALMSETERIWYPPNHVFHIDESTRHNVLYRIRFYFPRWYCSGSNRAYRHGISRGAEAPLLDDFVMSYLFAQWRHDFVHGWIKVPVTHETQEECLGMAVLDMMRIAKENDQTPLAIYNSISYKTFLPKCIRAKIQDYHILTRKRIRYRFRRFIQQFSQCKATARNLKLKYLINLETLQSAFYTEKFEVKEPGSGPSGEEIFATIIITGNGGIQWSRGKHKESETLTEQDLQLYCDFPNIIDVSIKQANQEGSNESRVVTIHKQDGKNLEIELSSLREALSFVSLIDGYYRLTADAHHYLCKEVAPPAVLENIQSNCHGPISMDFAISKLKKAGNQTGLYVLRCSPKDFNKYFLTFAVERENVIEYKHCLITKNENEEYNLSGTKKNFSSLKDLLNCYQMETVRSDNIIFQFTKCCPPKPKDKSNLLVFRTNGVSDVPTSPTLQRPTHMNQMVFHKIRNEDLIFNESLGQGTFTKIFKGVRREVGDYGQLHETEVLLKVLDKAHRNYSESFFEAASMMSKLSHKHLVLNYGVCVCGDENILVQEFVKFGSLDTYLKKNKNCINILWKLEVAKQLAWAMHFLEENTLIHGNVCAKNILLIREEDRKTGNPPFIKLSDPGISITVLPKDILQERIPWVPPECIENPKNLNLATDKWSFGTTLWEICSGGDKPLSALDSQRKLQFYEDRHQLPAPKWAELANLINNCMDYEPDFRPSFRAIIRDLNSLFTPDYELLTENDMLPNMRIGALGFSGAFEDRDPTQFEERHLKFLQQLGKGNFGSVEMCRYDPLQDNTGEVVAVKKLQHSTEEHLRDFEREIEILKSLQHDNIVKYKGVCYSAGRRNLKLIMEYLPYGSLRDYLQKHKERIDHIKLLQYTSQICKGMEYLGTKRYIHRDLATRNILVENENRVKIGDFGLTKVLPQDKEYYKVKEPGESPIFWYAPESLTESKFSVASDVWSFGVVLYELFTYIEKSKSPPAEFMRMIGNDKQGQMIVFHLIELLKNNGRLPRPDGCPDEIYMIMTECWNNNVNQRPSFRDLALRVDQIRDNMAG

[11] = molecular target: Vascular endothelial growth factor receptor 1 (Homo sapiens) (UniProt P17948); assay: Inhibition of VEGFR1 (unknown origin) at 100 nM relative to control
Summary of the method: (§2)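 ELISA with purified recombinant kinase on plates precoated with poly(Glu,Tyr) 4:1 at 20 µg/mL. ATP 10 µM in HEPES pH 7.4 buffer with MgCl2, MnCl2, Na3VO4 and DTT. Run 60 min at 37 °C. Detected with anti-phosphotyrosine PY99, HRP secondary antibody and o-phenylenediamine, read at 490 nm. Inhibition % = [1 − A490/A490 control]×100. 1% DMSO as negative control.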

[12] = molecular target: Tyrosine-protein kinase receptor UFO (Homo sapiens) (UniProt P30530); assay: Inhibition of AXL (unknown origin) at 10 nM relative to control
[13] = molecular target: Tyrosine-protein kinase BTK (Homo sapiens) (UniProt Q06187); assay: Inhibition of BTK (unknown origin) at 10 nM relative to control
[14] = molecular target: Receptor tyrosine-protein kinase erbB-2 (Homo sapiens) (UniProt P04626); assay: Inhibition of ErbB2 (unknown origin) at 10 nM relative to control; summary of the method: as §1
[15] = molecular target: Fibroblast growth factor receptor 2 (Homo sapiens) (UniProt P21802); assay: Inhibition of FGFR2 (unknown origin) at 10 nM relative to control; summary of the method: as §1
[16] = molecular target: Fibroblast growth factor receptor 4 (Homo sapiens) (UniProt P22455); assay: Inhibition of FGFR4 (unknown origin) at 10 nM relative to control; summary of the method: as §1
Fibroblast growth factor receptor 4 (Homo sapiens), sequence (P22455 22-802 limits assumed): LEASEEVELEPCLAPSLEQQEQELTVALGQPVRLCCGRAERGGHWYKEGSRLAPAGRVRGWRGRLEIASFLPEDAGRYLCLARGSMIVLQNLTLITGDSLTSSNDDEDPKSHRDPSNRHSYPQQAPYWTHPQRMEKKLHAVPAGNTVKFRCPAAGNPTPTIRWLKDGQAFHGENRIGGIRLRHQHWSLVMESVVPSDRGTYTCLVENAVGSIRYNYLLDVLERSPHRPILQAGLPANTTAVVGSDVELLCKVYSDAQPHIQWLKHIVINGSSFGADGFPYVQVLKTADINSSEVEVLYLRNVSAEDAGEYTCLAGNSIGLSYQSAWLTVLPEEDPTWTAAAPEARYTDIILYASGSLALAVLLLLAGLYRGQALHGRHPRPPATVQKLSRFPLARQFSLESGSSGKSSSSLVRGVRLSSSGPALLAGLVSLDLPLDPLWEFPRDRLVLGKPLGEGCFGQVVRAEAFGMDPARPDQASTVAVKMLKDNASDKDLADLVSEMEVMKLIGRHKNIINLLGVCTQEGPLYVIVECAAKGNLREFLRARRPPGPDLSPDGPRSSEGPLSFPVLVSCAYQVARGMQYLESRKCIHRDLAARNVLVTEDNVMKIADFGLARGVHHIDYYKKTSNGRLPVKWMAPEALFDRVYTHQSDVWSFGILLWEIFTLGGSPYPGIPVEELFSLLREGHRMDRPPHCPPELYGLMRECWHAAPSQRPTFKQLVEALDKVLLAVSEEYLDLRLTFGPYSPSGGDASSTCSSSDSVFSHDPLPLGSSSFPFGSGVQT

[17] = molecular target: Tyrosine-protein kinase JAK1 (Homo sapiens) (UniProt P23458); assay: Inhibition of JAK1 (unknown origin) at 10 nM relative to control; summary of the method: as §1
[18] = molecular target: Tyrosine-protein kinase JAK2 (Homo sapiens) (UniProt O60674); assay: Inhibition of JAK2 (unknown origin) at 10 nM relative to control; summary of the method: as §1
[19] = molecular target: Angiopoietin-1 receptor (Homo sapiens) (UniProt Q02763); assay: Inhibition of Tie-2 (unknown origin) at 10 nM relative to control; summary of the method: as §2
KG-1 = assay: Antiproliferative activity against FGFR1 fused human KG1 cells after 72 hrs by CCK8 assay; assay type: functional, cell-based; details: KG-1, 72 h
Summary of the method: (§3)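 Cells seeded at low density in growth medium and compounds added the next day. Incubated 72 h, then proliferation read by sulforhodamine B, MTT or CCK-8. IC50 obtained by four-parameter concentration-response curve fitting.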

SNU-16 = assay: Antiproliferative activity against FGFR2 amplified human SNU16 cells after 72 hrs by CCK8 assay; assay type: functional, cell-based; details: SNU-16, 72 h; summary of the method: as §3
NCI-H716 = assay: Antiproliferative activity against FGFR2 amplified human NCI-H716 cells after 72 hrs by CCK8 assay; assay type: functional, cell-based; details: NCI-H716, 72 h; summary of the method: as §3

pIC50 [1]: 7.51
half-life [2]: 3.05 h
inhibition [3]: 5.6%
inhibition [4]: 0.9%
inhibition [5]: 36.9%
inhibition [6]: 31.2%
inhibition [7]: 47.1%
inhibition [8]: 5.6%
inhibition [9]: 8.2%
inhibition [10]: 2.5%
inhibition [11]: 46.8%
inhibition [12]: 42%
inhibition [13]: 32%
inhibition [14]: 8.2%
inhibition [15]: 67.8%
inhibition [16]: 8.1%
inhibition [17]: 0.2%
inhibition [18]: 5.4%
inhibition [19]: 10.4%
pIC50 (SNU-16): 7.03
pIC50 (NCI-H716): 7.50
Compound: Cc1ccc(C(=O)Nc2cccc(C(F)(F)F)c2)cc1-c1ccc2c(-c3cnn(C4CC4)c3)n[nH]c2c1
pIC50 (KG-1): 6.96
